Experimental data: ChEMBL document CHEMBL4033716, “The impact of the halogen bonding on D2 and 5-HT1A/5-HT7 receptor activity of azinesulfonamides of 4-[(2-ethyl)piperidinyl-1-yl]phenylpiperazines with antipsychotic and antidepressant properties” (Bioorg Med Chem, 2017)
pKi: −log10 of the molar value. Calls of active or inactive are those of the source. The calls are words filed in the database; no cut-off is given here.

Experiments:
[1] = biological target: T1, 5-hydroxytryptamine receptor 7 (Homo sapiens, UniProt P34969); test: Displacement of [3H]-5-CT from human 5-HT7 receptor expressed in HEK293 cell membranes after 1 hr by microbeta liquid scintillation counting analysis
T1 sequence (P34969 whole entry): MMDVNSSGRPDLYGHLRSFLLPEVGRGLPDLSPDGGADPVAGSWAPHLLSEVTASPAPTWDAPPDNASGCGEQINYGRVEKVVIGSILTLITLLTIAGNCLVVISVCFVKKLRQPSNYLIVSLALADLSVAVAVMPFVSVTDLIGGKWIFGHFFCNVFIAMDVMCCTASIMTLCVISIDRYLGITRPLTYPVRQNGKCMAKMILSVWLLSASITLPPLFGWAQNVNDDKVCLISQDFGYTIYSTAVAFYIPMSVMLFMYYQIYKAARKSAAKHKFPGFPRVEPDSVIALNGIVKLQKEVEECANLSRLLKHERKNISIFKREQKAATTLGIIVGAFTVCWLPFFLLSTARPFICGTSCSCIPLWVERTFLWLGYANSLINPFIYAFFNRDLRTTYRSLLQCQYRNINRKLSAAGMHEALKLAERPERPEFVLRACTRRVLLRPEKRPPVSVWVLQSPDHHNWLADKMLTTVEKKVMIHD
Summary of the method: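 Membranes from HEK293 pellets stably expressing human 5-HT7b, homogenized and centrifuged twice at 35 000 g (4°C) with 15 min 37°C incubation between. Buffer 50 mM Tris-HCl, 4 mM MgCl₂, 10 μM pargyline, 0.1% ascorbate. Incubated 1 h at 37°C, then filtered. Nonspecific binding defined with 10 µM 5-HT. Triplicates at 7–8 concentrations (10⁻¹¹–10⁻⁴ M). Ki by Cheng-Prusoff, ≥3 experiments.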

D(2) dopamine receptor [2] = biological target: T2, D(2) dopamine receptor (Homo sapiens, UniProt P14416); test: Displacement of [3H]-Raclopride from human dopamine D2L receptor expressed in HEK293 cell membranes after 1 hr by microbeta liquid scintillation counting analysis
T2 sequence (P14416 whole entry): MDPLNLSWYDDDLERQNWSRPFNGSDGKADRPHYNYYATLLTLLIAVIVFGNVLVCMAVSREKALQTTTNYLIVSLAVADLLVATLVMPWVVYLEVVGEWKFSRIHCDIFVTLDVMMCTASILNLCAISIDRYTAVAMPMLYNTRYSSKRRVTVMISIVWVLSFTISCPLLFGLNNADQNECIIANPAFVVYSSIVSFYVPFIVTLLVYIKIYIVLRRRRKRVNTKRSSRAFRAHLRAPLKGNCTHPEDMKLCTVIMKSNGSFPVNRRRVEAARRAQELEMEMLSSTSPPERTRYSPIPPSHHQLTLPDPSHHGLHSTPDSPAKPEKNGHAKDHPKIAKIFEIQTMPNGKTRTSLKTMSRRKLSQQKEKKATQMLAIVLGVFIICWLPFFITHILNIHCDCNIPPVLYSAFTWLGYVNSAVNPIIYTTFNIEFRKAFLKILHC
Summary of the method: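 HEK293 membranes expressing human D2L. Incubated 1 h at 37°C, rapid filtration. 1 µM (+)butaclamol defined nonspecific binding. Triplicates at 7–8 concentrations, 10⁻¹¹–10⁻⁴ M. Ki via Cheng-Prusoff, ≥3 experiments.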

[3] = biological target: T3, 5-hydroxytryptamine receptor 1A (Homo sapiens, UniProt P08908); test: Displacement of [3H]-8-OH-DPAT from human 5-HT1A receptor expressed in HEK293 cell membranes after 1 hr by microbeta liquid scintillation counting analysis
T3 sequence (P08908 whole entry): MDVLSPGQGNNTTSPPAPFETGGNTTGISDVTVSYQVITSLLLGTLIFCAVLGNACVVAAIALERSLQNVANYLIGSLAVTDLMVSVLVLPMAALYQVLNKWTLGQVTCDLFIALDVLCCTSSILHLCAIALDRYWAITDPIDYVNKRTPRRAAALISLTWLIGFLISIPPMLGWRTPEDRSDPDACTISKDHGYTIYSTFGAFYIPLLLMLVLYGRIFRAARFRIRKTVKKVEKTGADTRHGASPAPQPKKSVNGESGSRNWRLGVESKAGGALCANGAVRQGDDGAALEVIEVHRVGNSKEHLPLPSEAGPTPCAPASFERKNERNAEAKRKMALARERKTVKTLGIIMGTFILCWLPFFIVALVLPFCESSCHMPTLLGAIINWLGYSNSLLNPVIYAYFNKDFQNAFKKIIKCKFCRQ
Summary of the method: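 HEK293 membranes with stably expressed human 5-HT1A, washed by two 35 000 g spins. Buffer 50 mM Tris-HCl, 0.1 mM EDTA, 4 mM MgCl₂, 10 μM pargyline, 0.1% ascorbate. Incubated 1 h at room temperature, then rapid filtration. 10 µM 5-HT defined nonspecific binding. Tested in triplicate over 10⁻¹¹–10⁻⁴ M (7–8 concentrations). Ki via Cheng-Prusoff, mean of ≥3 experiments.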

[4] = biological target: 5-hydroxytryptamine receptor 2A (Homo sapiens, UniProt P28223); test: Displacement of [3H]-Ketanserin from human 5-HT2A receptor expressed in HEK293 cell membranes after 1 hr by microbeta liquid scintillation counting analysis
5-hydroxytryptamine receptor 2A, sequence (P28223 whole entry): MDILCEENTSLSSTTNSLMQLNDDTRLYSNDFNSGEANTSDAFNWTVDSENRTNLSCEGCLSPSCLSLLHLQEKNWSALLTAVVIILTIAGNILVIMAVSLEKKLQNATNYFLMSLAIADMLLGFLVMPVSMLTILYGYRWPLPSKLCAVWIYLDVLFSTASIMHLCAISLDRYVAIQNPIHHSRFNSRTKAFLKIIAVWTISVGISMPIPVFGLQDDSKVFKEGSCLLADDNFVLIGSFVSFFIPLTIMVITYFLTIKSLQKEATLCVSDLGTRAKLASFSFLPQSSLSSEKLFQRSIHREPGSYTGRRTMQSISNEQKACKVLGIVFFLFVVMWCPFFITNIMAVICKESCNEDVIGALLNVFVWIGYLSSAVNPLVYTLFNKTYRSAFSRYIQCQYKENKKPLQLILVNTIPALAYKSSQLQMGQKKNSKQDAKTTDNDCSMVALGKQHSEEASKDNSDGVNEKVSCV
Summary of the method: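 Competition binding on membranes from HEK293 cells stably expressing human 5-HT2A, prepared by homogenization and two 35 000 g centrifugations. Incubated 1 h at 37°C, then filtered and counted. Triplicate points at 7–8 concentrations, 10⁻¹¹–10⁻⁴ M. Ki from Cheng-Prusoff, ≥3 separate experiments.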

[5] = biological target: 5-hydroxytryptamine receptor 6 (Homo sapiens, UniProt P50406); test: Displacement of [3H]-LSD from human 5-HT6 receptor expressed in HEK293 cell membranes after 1 hr by microbeta liquid scintillation counting analysis
5-hydroxytryptamine receptor 6, sequence (P50406 whole entry): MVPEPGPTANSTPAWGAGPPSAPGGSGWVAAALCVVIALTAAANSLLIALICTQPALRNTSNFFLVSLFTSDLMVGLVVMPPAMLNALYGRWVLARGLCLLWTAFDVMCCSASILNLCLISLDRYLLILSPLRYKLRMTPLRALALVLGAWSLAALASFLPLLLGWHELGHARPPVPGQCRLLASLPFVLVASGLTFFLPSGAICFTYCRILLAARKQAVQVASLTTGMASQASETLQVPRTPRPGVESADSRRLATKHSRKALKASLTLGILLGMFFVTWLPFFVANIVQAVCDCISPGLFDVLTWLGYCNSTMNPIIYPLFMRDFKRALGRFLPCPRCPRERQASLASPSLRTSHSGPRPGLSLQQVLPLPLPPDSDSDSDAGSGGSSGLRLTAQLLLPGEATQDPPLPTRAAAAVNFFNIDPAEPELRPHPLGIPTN
Summary of the method: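 Human 5-HT6 stably expressed in HEK293; cell membranes washed by two 35 000 g spins. Buffer 50 mM Tris-HCl, 0.5 mM EDTA, 4 mM MgCl₂. Incubated 1 h at 37°C, filtered. Nonspecific binding with 10 µM methiothepine. 7–8 concentrations (10⁻¹¹–10⁻⁴ M) in triplicate. Ki by Cheng-Prusoff, ≥3 experiments.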

Mus musculus [6] = test: Antipsychotic activity in CD-1 mouse assessed as inhibition of dizocilpine-induced hyperlocomotor activity at 0.5 mg/kg, ip pretreated with dizocilpine for 15 mins followed by compound administration for 60 mins; type: functional, organism-based
Summary of the method: (§1)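 Male CD-1 mice, tested in the light phase, observer blind. Test compounds i.p. 60 min and MK-801 i.p. 15 min before testing, in distilled water at 10 ml/kg; vehicle controls. After 30 min cage habituation, ambulation recorded by activity monitor for 1 h in 5-min bins. 8–10 animals/group; mean ± SEM, one-way ANOVA with Bonferroni test.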

Mus musculus [7] = test: Antidepressant-like activity in Swiss albino mouse assessed as decrease in immobility time at 1.25 mg/kg, ip for 30 mins measured last 4 mins of 6 mins test by forced swim test relative to control; type: functional; design: scale not given: the % may be the effect or the level left
Summary of the method: (§2)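 Male Swiss albino mice (22–26 g), used once, observer blind. Drugs dissolved in distilled water, given i.p. at 10 ml/kg: test compounds 60 min, citalopram 30 min before testing; controls got vehicle. Mice placed 6 min in a cylinder with 10 cm water at 23–25°C; immobility scored over the last 4 min. 7–12 mice/group; one-way ANOVA then Bonferroni.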

Mus musculus [8] = test: Antipsychotic activity in CD-1 mouse assessed as inhibition of MK-801-induced hyperlocomotor activity at 2.5 to 30 mg/kg, ip pretreated with MK-801 for 15 mins followed by compound administration for 60 mins; type: functional, organism-based; summary of the method: as §1
Mus musculus [9] = test: Antipsychotic activity in CD-1 mouse assessed as inhibition of MK-801-induced hyperlocomotor activity administered ip pretreated with MK-801 for 15 mins followed by compound treatment for 60 mins; type: functional; details: CD-1, ip, read-out: MED; summary of the method: as §1
Mus musculus [10] = test: Antidepressant-like activity in Swiss albino mouse assessed as decrease in immobility time administered ip for 30 mins measured last 4 mins of 6 mins test by forced swim test relative to control; type: functional; details: read-out: MED; summary of the method: as §2
D(2) dopamine receptor [11] = biological target: T2, D(2) dopamine receptor; test: Antagonist activity at human dopamine D2 receptor expressed in HEK293 cells at 1 uM assessed as inhibition of dopamine-induced cAMP production; type: functional, cell-based
Summary of the method: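 Cellular cAMP antagonist assay run by a contract lab on HEK293 cells stably expressing human D2 receptor. Compound tested at 10⁻⁶ M. Result given as % inhibition of the control agonist response to dopamine 30 nM.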

Mus musculus [12] = test: Antipsychotic activity in CD-1 mouse assessed as inhibition of MK-801-induced hyperlocomotor activity at 5 to 20 mg/kg, ip pretreated with MK-801 for 15 mins followed by compound administration for 60 mins; type: functional, organism-based; summary of the method: as §1
[13] = biological target: T1, 5-hydroxytryptamine receptor 7; test: Antagonist activity at human 5-HT7 receptor expressed in CHOK1 cells assessed as inhibition of serotonin-induced cAMP production at 1 uM after 30 mins by HTRF assay; type: functional, cell-based
Summary of the method: (§3)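 Cellular cAMP functional antagonist assay run by a contract lab. Human 5-HT7 receptor was stably expressed in CHO cells, and human 5-HT1A in HEK293 cells. Read-out was % inhibition of the control agonist response.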

[14] = biological target: T4, 5-hydroxytryptamine receptor 1A (Homo sapiens) (UniProt P08908); test: Antagonist activity at human 5-HT1A receptor expressed in HEK293 cells assessed as inhibition of 8-OH-DPAT-induced cAMP production at 1 uM by fluorescence assay; type: functional, cell-based; summary of the method: as §3
T4 sequence (whole entry): T3 sequence (P08908 whole entry)

Mus musculus [15] = test: Antidepressant-like activity in Swiss albino mouse assessed as decrease in immobility time at 0.625 mg/kg measured last 4 mins of 6 mins test by forced swim test relative to control; type: functional; design: scale not given: the % may be the effect or the level left; summary of the method: as §2
Mus musculus [16] = test: Antipsychotic activity in CD-1 mouse assessed as inhibition of MK-801-induced hyperlocomotor activity at 10 to 20 mg/kg, ip pretreated with MK-801 for 15 mins followed by compound administration for 60 mins; type: functional, organism-based; summary of the method: as §1
Mus musculus [17] = test: Antidepressant-like activity in Swiss albino mouse assessed as decrease in immobility time at 2.5 mg/kg, ip measured last 4 mins of 6 mins test by forced swim test relative to control; type: functional; design: scale not given: the % may be the effect or the level left; summary of the method: as §2
Mus musculus [18] = test: Antipsychotic activity in CD-1 mouse assessed as inhibition of MK-801-induced hyperlocomotor activity at 30 mg/kg, ip pretreated with MK-801 for 15 mins followed by compound administration for 60 mins; type: functional, organism-based; summary of the method: as §1
Mus musculus [19] = test: Antidepressant-like activity in Swiss albino mouse assessed as decrease in immobility time at 1.25 mg/kg, ip measured last 4 mins of 6 mins test by forced swim test relative to control; type: functional; design: scale not given: the % may be the effect or the level left; summary of the method: as §2

Structure (SMILES)	pKi [1]	pKi (D(2) dopamine receptor [2])	pKi [3]	pKi [4]	pKi [5]	other results
O=S(=O)(c1cccc2ncccc12)N1CCC(CCN2CCN(c3cccc(C(F)(F)F)c3)CC2)CC1	7.25	6.83	7.40	6.28	6.19	
O=C1CCc2ccc(OCCCCN3CCN(c4cccc(Cl)c4Cl)CC3)cc2N1						inhibition (Mus musculus [6]): Active
O=S(=O)(c1cncc2ccccc12)N1CCC(CCN2CCN(c3ccc(Cl)c(Cl)c3)CC2)CC1	7.44	6.84	6.49	6.75	5.98	
O=S(=O)(c1cccc2ncccc12)N1CCC(CCN2CCN(c3cccc(Cl)c3)CC2)CC1	7.43	7.12	7.27	6.71	6.35	
O=S(=O)(c1cccc2ncccc12)N1CCC(CCN2CCN(c3ccc(Cl)cc3)CC2)CC1	7.43	6.85	6.13	6.82	5.99	
O=S(=O)(c1cccc2ncccc12)N1CCC(CCN2CCN(c3ccc(Cl)c(Cl)c3)CC2)CC1	7.28	6.92	6.59	6.47	6.10	
O=S(=O)(c1cccc2ncccc12)N1CCC(CCN2CCN(c3ccccc3)CC2)CC1	6.68	5.91	6.13	6.19	5.17	
O=S(=O)(c1cncc2ccccc12)N1CCC(CCN2CCN(c3cccc(F)c3)CC2)CC1	6.85	6.00	6.43	6.16	5.42	
CN(C)CCCC1(c2ccc(F)cc2)OCc2cc(C#N)ccc21 (configuration not stated) [CITALOPRAM]						Activity (Mus musculus [7]): 28%
O=S(=O)(c1cncc2ccccc12)N1CCC(CCN2CCN(c3ccc(Cl)cc3)CC2)CC1						inhibition (Mus musculus [8]): Active; minimal effective dose (Mus musculus [9]): 5 mg/kg; minimal effective dose (Mus musculus [10]): 30 mg/kg
O=S(=O)(c1cncc2ccccc12)N1CCC(CCN2CCN(c3ccc(F)cc3)CC2)CC1	7.85	6.38	6.01	6.81	5.73	
O=S(=O)(c1cccc2ncccc12)N1CCC(CCN2CCN(c3ccc(F)cc3)CC2)CC1	7.54	6.65	6.12	6.86	5.84	
O=S(=O)(c1cncc2ccccc12)N1CCC(CCN2CCN(c3cccc(Cl)c3Cl)CC2)CC1	7.41	7.52	7.54	6.43	6.51	inhibition (D(2) dopamine receptor [11]): 79%; inhibition (Mus musculus [12]): inactive; inhibition [13]: 75%; inhibition [14]: 64%
O=S(=O)(c1cncc2ccccc12)N1CCC(CCN2CCN(c3cccc(C(F)(F)F)c3)CC2)CC1	7.28	6.83	7.52	6.79	5.99	
O=S(=O)(c1cccc2ncccc12)N1CCC(CCN2CCN(c3cccc(F)c3)CC2)CC1	6.78	5.74	6.22	6.18	5.08	
O=S(=O)(c1cncc2ccccc12)N1CCC(CCN2CCN(c3ccccc3)CC2)CC1	6.76	5.91	6.27	6.39	5.62	
O=S(=O)(c1cccc2ncccc12)N1CCC(CCN2CCN(c3cccc(Cl)c3Cl)CC2)CC1	7.26	7.44	7.35	6.54	6.40	inhibition (D(2) dopamine receptor [11]): 88%; Activity (Mus musculus [15]): 23%; inhibition [13]: 69%; minimal effective dose (Mus musculus [9]): 10 mg/kg; inhibition (Mus musculus [16]): Active; minimal effective dose (Mus musculus [10]; in the assay text read “for 60 mins” for “for 30 mins”): 0.625 mg/kg; inhibition [14]: 63%
O=S(=O)(c1cncc2ccccc12)N1CCC(CCN2CCN(c3cccc(Cl)c3)CC2)CC1	7.74	7.43	7.49	6.80	5.93	inhibition (D(2) dopamine receptor [11]): 85%; inhibition [13]: 73%; Activity (Mus musculus [17]): 32%; inhibition (Mus musculus [18]): Active; Activity (Mus musculus [19]): 36%; inhibition [14]: 69%
